From ChEMBL document CHEMBL2384995, “Discovery of highly potent triazole antifungal derivatives by heterocycle-benzene bioisosteric replacement” (Eur J Med Chem, 2013)
In brackets after ≈: the same amount, converted by molar mass.

How the values were obtained:
[1] = Cmax in Sprague-Dawley rat at 15 mg/kg, po by LC/MS/MS analysis; type: ADME, organism-based; parameters: dose 15 mg/kg, route oral; details: in vivo
Procedure, shortened: (§1)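 Single oral dose of 15 mg/kg in Sprague-Dawley rats. Blood was drawn from the orbital venous plexus at several time points and plasma drug levels were quantified by LC/MS/MS, from which the pharmacokinetic parameters were obtained.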

[2] = Tmax in Sprague-Dawley rat at 15 mg/kg, po by LC/MS/MS analysis; type: ADME, organism-based; parameters: dose 15 mg/kg, route oral; details: in vivo; procedure, shortened: as §1
[3] = AUC (0 to infinity) in Sprague-Dawley rat at 15 mg/kg, po by LC/MS/MS analysis; type: ADME, organism-based; parameters: time infinity, dose 15 mg/kg, route oral; details: plasma; procedure, shortened: as §1
[4] = Half life in Sprague-Dawley rat at 15 mg/kg, po by LC/MS/MS analysis; type: ADME, organism-based; parameters: dose 15 mg/kg, route oral; details: in vivo; procedure, shortened: as §1
Cryptococcus neoformans [5] = assay: Antifungal activity against Cryptococcus neoformans after 72 hrs by NCCLS method; type: functional
Procedure, shortened: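 NCCLS serial-dilution MIC assay in 96-well plates against an ATCC or clinical yeast isolate. Test agents were taken up in DMSO and diluted serially in growth medium. Plates were held at 35 °C and growth was scored at 72 h. MIC80 is the lowest concentration reducing turbidity by at least 80% compared with the control culture.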

Aspergillus fumigatus = assay: Antifungal activity against Aspergillus fumigatus after 7 days by NCCLS method; type: functional; details: 168 h
Procedure, shortened: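 Microtest-plate serial dilution per NCCLS, with the strain taken from ATCC or a clinical source. Compounds were prepared in DMSO and serially diluted in growth medium. Growth was read after 7 days. The endpoint is the lowest concentration producing ≥80% turbidity inhibition versus the untreated growth control.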

Trichophyton rubrum [6] = assay: Ratio of fluconazole MIC80 to compound MIC80 for Trichophyton rubrum; type: functional
Cryptococcus neoformans [7] = assay: Ratio of fluconazole MIC80 to compound MIC80 for Cryptococcus neoformans; type: functional
Candida albicans = assay: Antifungal activity against Candida albicans after 24 hrs by NCCLS method; type: functional
Procedure, shortened: (§2)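 Broth microdilution in 96-well plates following NCCLS recommendations, using ATCC strains or clinical isolates. Compounds were dissolved in DMSO and serially diluted in growth medium. Yeast plates were incubated at 35 °C and read at 24 h. MIC80 is the lowest concentration giving turbidity of […] inhibition relative to the drug-free growth control.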

Trichophyton rubrum [8] = assay: Antifungal activity against Trichophyton rubrum by NCCLS method; type: functional
Procedure, shortened: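 Dermatophyte MIC by NCCLS broth serial dilution in 96-well plates, using an ATCC or clinical isolate. DMSO solutions were serially diluted in growth medium and incubated at 28 °C.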

Candida tropicalis = assay: Antifungal activity against Candida tropicalis after 24 hrs by NCCLS method; type: functional; procedure, shortened: as §2
[9] = Cryptococcus neoformans, 72 h, read-out: MIC80
[10] = Candida albicans, 24 h, read-out: MIC80

CN(Cc1ccc(I)cc1)CC(O)(Cn1cncn1)c1ccc(F)cc1F (stereo not drawn)
Cmax [1]: 297 ng/mL
Tmax [2]: 0.9 h
AUC(0-inf) [3]: 546 ng·h/mL
half-life [4]: 1.38 h

OC(CN1CCN(Cc2nc3ccccc3s2)CC1)(Cn1cncn1)c1ccc(F)cc1F (racemic)
MIC80 (Cryptococcus neoformans [5]): 0.016 µg/mL (≈ 0.034 µM)
MIC80 (Aspergillus fumigatus): 64 µg/mL (≈ 136 µM)
Cmax [1]: 508 ng/mL
Tmax [2]: 0.8 h
Ratio (Trichophyton rubrum [6]): 16
AUC(0-inf) [3]: 1420 ng·h/mL
Ratio (Cryptococcus neoformans [7]): 125
half-life [4]: 1.27 h
MIC80 (Candida albicans): 0.016 µg/mL (≈ 0.034 µM)
MIC80 (Trichophyton rubrum [8]): 0.0625 µg/mL (≈ 0.133 µM)
MIC80 (Candida tropicalis): 0.004 µg/mL (≈ 0.0085 µM)

CN(Cc1cccs1)CC(O)(Cn1cncn1)c1ccc(F)cc1F (racemic)
MIC80 (Cryptococcus neoformans [5]; [9]): 0.016 µg/mL (≈ 0.0439 µM)
MIC80 (Aspergillus fumigatus): 16 µg/mL (≈ 43.9 µM)
Ratio (Cryptococcus neoformans [7]): 125
MIC80 (Candida albicans; [10]): 1 µg/mL (≈ 2.74 µM)
MIC80 (Trichophyton rubrum [8]): 1 µg/mL (≈ 2.74 µM)
MIC80 (Candida tropicalis): 0.125 µg/mL (≈ 0.343 µM)

CN(Cc1ccco1)CC(O)(Cn1cncn1)c1ccc(F)cc1F (racemic)
MIC80 (Cryptococcus neoformans [5]; [9]): 0.0625 µg/mL (≈ 0.179 µM)
MIC80 (Aspergillus fumigatus): 64 µg/mL (≈ 184 µM)
Ratio (Cryptococcus neoformans [7]): 32
MIC80 (Candida albicans; [10]): 0.0625 µg/mL (≈ 0.179 µM)
MIC80 (Trichophyton rubrum [8]): 1 µg/mL (≈ 2.87 µM)
MIC80 (Candida tropicalis): 0.016 µg/mL (≈ 0.0459 µM)

CN(Cc1ccc2ccccc2n1)CC(O)(Cn1cncn1)c1ccc(F)cc1F (racemic)
MIC80 (Cryptococcus neoformans [5]; [9]): 0.25 µg/mL (≈ 0.611 µM)
MIC80 (Aspergillus fumigatus): > 64 µg/mL
Ratio (Cryptococcus neoformans [7]): 8
MIC80 (Candida albicans; [10]): 4 µg/mL (≈ 9.77 µM)
MIC80 (Trichophyton rubrum [8]): 4 µg/mL (≈ 9.77 µM)
MIC80 (Candida tropicalis): 1 µg/mL (≈ 2.44 µM)

CN(Cc1ccccn1)CC(O)(Cn1cncn1)c1ccc(F)cc1F (racemic)
MIC80 (Cryptococcus neoformans [5]; [9]): 0.25 µg/mL (≈ 0.696 µM)
MIC80 (Aspergillus fumigatus): > 64 µg/mL
Ratio (Cryptococcus neoformans [7]): 8
MIC80 (Candida albicans; [10]): 1 µg/mL (≈ 2.78 µM)
MIC80 (Trichophyton rubrum [8]): 4 µg/mL (≈ 11.1 µM)
MIC80 (Candida tropicalis): 0.0625 µg/mL (≈ 0.174 µM)

CN(Cc1nc2ccccc2[nH]1)CC(O)(Cn1cncn1)c1ccc(F)cc1F (racemic)
MIC80 (Cryptococcus neoformans [5]; [9]): 16 µg/mL (≈ 40.2 µM)
MIC80 (Aspergillus fumigatus): > 64 µg/mL
MIC80 (Candida albicans; [10]): 4 µg/mL (≈ 10 µM)
MIC80 (Trichophyton rubrum [8]): > 64 µg/mL
MIC80 (Candida tropicalis): 0.25 µg/mL (≈ 0.627 µM)

OC(CN1CCN(Cc2cccs2)CC1)(Cn1cncn1)c1ccc(F)cc1F (racemic)
MIC80 (Cryptococcus neoformans [5]; [9]): 0.25 µg/mL (≈ 0.596 µM)
MIC80 (Aspergillus fumigatus): 16 µg/mL (≈ 38.1 µM)
Ratio (Cryptococcus neoformans [7]): 8
MIC80 (Candida albicans; [10]): 0.0625 µg/mL (≈ 0.149 µM)
MIC80 (Trichophyton rubrum [8]): 4 µg/mL (≈ 9.54 µM)
MIC80 (Candida tropicalis): 0.016 µg/mL (≈ 0.0381 µM)

OC(CN1CCN(Cc2ccc3ccccc3n2)CC1)(Cn1cncn1)c1ccc(F)cc1F (racemic)
MIC80 (Cryptococcus neoformans [5]; [9]): 0.0625 µg/mL (≈ 0.135 µM)
MIC80 (Aspergillus fumigatus): 2 µg/mL (≈ 4.31 µM)
Ratio (Cryptococcus neoformans [7]): 32
MIC80 (Candida albicans; [10]): 1 µg/mL (≈ 2.15 µM)
MIC80 (Trichophyton rubrum [8]): 0.25 µg/mL (≈ 0.538 µM)
MIC80 (Candida tropicalis): 0.016 µg/mL (≈ 0.0344 µM)

OC(CN1CCN(Cc2ccccn2)CC1)(Cn1cncn1)c1ccc(F)cc1F (racemic)
MIC80 (Cryptococcus neoformans [5]; [9]): 1 µg/mL (≈ 2.41 µM)
MIC80 (Aspergillus fumigatus): 16 µg/mL (≈ 38.6 µM)
Ratio (Cryptococcus neoformans [7]): 2
MIC80 (Candida albicans; [10]): 0.0625 µg/mL (≈ 0.151 µM)
MIC80 (Trichophyton rubrum [8]): 1 µg/mL (≈ 2.41 µM)
MIC80 (Candida tropicalis): 1 µg/mL (≈ 2.41 µM)

OC(CN1CCN(Cc2nc3ccccc3[nH]2)CC1)(Cn1cncn1)c1ccc(F)cc1F (racemic)
MIC80 (Cryptococcus neoformans [5]; [9]): 16 µg/mL (≈ 35.3 µM)
MIC80 (Aspergillus fumigatus): > 64 µg/mL
MIC80 (Candida albicans; [10]): 4 µg/mL (≈ 8.82 µM)
MIC80 (Trichophyton rubrum [8]): 64 µg/mL (≈ 141 µM)
MIC80 (Candida tropicalis): 1 µg/mL (≈ 2.21 µM)

OC(CN1CCN(Cc2nc3ccccc3o2)CC1)(Cn1cncn1)c1ccc(F)cc1F (racemic)
MIC80 (Cryptococcus neoformans [5]; [9]): 0.0625 µg/mL (≈ 0.138 µM)
MIC80 (Aspergillus fumigatus): 0.25 µg/mL (≈ 0.55 µM)
Ratio (Trichophyton rubrum [6]): 4
Ratio (Cryptococcus neoformans [7]): 32
MIC80 (Candida albicans; [10]): 0.0625 µg/mL (≈ 0.138 µM)
MIC80 (Trichophyton rubrum [8]): 0.25 µg/mL (≈ 0.55 µM)
MIC80 (Candida tropicalis): 0.004 µg/mL (≈ 0.0088 µM)

OC(CN1CCN(Cc2nc3ccccc3s2)CC1)(Cn1cncn1)c1ccc(F)cc1F (single isomer, unassigned; (+))
MIC80 (Cryptococcus neoformans [5]): 0.0625 µg/mL (≈ 0.133 µM)
MIC80 (Candida albicans): 0.0625 µg/mL (≈ 0.133 µM)

OC(CN1CCN(Cc2nc3ccccc3s2)CC1)(Cn1cncn1)c1ccc(F)cc1F (stereo in doubt; (-)-8f)
MIC80 (Cryptococcus neoformans [5]): <0.016 µg/mL
MIC80 (Candida albicans): <0.016 µg/mL

OC(Cn1cncn1)(Cn1cncn1)c1ccc(F)cc1F [FLUCONAZOLE]
MIC80 (Cryptococcus neoformans [5]; [9]): 2 µg/mL (≈ 6.53 µM)
MIC80 (Aspergillus fumigatus): > 64 µg/mL
MIC80 (Candida albicans; [10]): 0.25 µg/mL (≈ 0.816 µM)
MIC80 (Trichophyton rubrum [8]): 1 µg/mL (≈ 3.27 µM)
MIC80 (Candida tropicalis): 4 µg/mL (≈ 13.1 µM)
